Measurements from different studies.
Lines come from different studies, so protocols differ.
Target: Mitogen-activated protein kinase 9 (MAPK9, Homo sapiens, UniProt P45984)

Structure (SMILES) | observed | action | technique | concentration | quantity | result
O=C1Nc2ccc(Cl)cc2C1=Cc1cc(Cl)c(O)c(Cl)c1 | cell-free assay | – | – | 0.5 µM | remaining signal | 100%
CN(c1ncccc1CNc1nc(Nc2ccc3c(c2)CC(=O)N3)ncc1C(F)(F)F)S(C)(=O)=O | enzyme activity | inhibitor | – | 1 µM | inhibition | 12.4%
CCCS(=O)(=O)Nc1ccc(F)c(C(=O)c2c[nH]c3ncc(-c4ccc(Cl)cc4)cc23)c1F | enzyme activity | inhibitor | – | 1 µM | inhibition | < 10%
C[S+]([O-])c1ccc(-c2nc(-c3ccncc3)c(-c3ccc(F)cc3)[nH]2)cc1 (centres unmarked) | cell-free assay | – | – | 0.5 µM | remaining signal | 100%
Cn1c2c(Cl)c(Cl)ccc2c2cc(N)[nH]c(=O)c21 | thermal stability | – | DSF | 10 µM | ΔTm | 0.7 °C
COc1cc(Cl)c(C(=O)N[C@@H](CN[C@H]2CC[C@@H](N)CC2)Cc2ccc(C#N)cc2)cc1-c1ccc(CN[C@H](C)c2ccc(C)cc2)o1 | enzyme activity | inhibitor | – | 1 µM | remaining activity | 93%
O=C(NCc1ncc(C(F)(F)F)cc1Cl)c1ccc2c(c1)C1(CCS(=O)(=O)CC1)[C@@H](C1CC1)N2S(=O)(=O)c1ccc(F)cc1 | cell-free assay | – | competition with immobilised ligand | 1 µM | remaining binding | 82%
Cn1c2c(c3ccc(Cl)c(Cl)c31)C(C#N)C1(CCOCC1)NC2=O (centres unmarked) | thermal stability | – | DSF | 10 µM | ΔTm | 0 °C
Cn1nc(C(F)(F)F)cc1-c1cnc(N2CCc3cc(S(=O)(=O)Nc4c(F)cc(Cl)cc4F)cc(N4CCCC4=O)c32)nc1 | cell-free assay | – | competition with immobilised ligand | 1 µM | remaining binding | 95%
Cc1ccc(NC(=O)c2ccc(C)c(C(F)(F)F)c2)cc1C#Cc1nn(C2CCC(O)CC2)c2ncnc(N)c12 (centres unmarked) | cell-free assay | – | – | 10 µM | remaining signal | 13%
Cn1c(=O)n(-c2ccc(C(C)(C)C#N)cc2)c2c3cc(-c4cnc5ccccc5c4)ccc3ncc21 | enzyme activity | inhibitor | – | 10 µM | remaining activity | 89%
CC(=O)N1CCC(c2ccc(C(=O)NC3=NCCN3)cc2C(F)(F)F)CC1 | cell-free assay | – | competition with immobilised ligand | 1 µM | remaining binding | 92%
Nc1nc(Nc2ccccc2)sc1C(=O)c1c(F)cccc1F | enzyme activity | inhibitor | – | 10 µM | remaining activity | 81%
Cn1c2c(c3ccc(Cl)c(Cl)c31)C(C#N)C(C)(C)NC2=O (centres unmarked) | thermal stability | – | DSF | 10 µM | ΔTm | 0.4 °C
FC(F)(F)c1ccc2c(c1)nc(-c1cccnc1)n2C1CC1 | cell-free assay | – | competition with immobilised ligand | 1 µM | remaining binding | 100%
Cc1sc(C(=O)NC2COC2)cc1-n1cc(NC(=O)Nc2c(F)cccc2Cl)cn1 | enzyme activity | inhibitor | – | 10 µM | remaining activity | 51.9%
CC(C)(C)c1nc(-c2cccc(NS(=O)(=O)c3c(F)cccc3F)c2F)c(-c2ccnc(N)n2)s1 | enzyme activity | inhibitor | radiometric | 1 µM | remaining activity | 105%
O=C(O)[C@H]1[C@H](Cn2nnc3ccccc3c2=O)CC[C@@H]1C(=O)c1ccc(OCCC2CCOCC2)cc1 | cell-free assay | – | competition with immobilised ligand | 1 µM | remaining binding | 79%
CNC(=O)c1cc(Oc2ccc(NC(=O)Nc3ccc(Cl)c(C(F)(F)F)c3)cc2)ccn1 | enzyme activity | inhibitor | – | 10 µM | inhibition | 54%
Cc1cc(NC(=O)c2cccc(S(F)(F)(F)(F)F)c2)cc(-n2ccn3nc(-c4cccnc4)cc23)c1 | cell-free assay | – | competition with immobilised ligand | 1 µM | remaining binding | 76.9%
Cc1ccc(C(=O)NCc2ccsc2)cc1C#Cc1cn(C(C)C)c2ncnc(N)c12 | enzyme activity | inhibitor | – | 1 µM | activity vs control | 85%
CS(=O)(=O)NCC[C@H](NC(=O)c1cncc2c1cnn2-c1ccc(F)cc1)c1ccnc(S(C)(=O)=O)c1 | cell-free assay | – | competition with immobilised ligand | 1 µM | remaining binding | 86%
Cn1c2c(c3ccc(Cl)c(Cl)c31)C(C#N)C1(CCCC1)NC2=O (centres unmarked) | thermal stability | – | DSF | 10 µM | ΔTm | -0.1 °C
